High-throughput results (PubChem BioAssay)
This is a sample that favours compounds with a hit; in the whole collection about 5.8% have one here.
IDH1 mut inh: IDH1 R132H (human) inhibition. O75874. IDH1 R132H reductase, diaphorase/resazurin fluorescence, 60 min. inhibition, % at 10 µM. 70,000 compounds, 0.18% hits; in the data active means inhibition above about 34%; inconclusive means no clear call, values can overlap the other calls; inactive means below about 11%;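 further: 0% = DMSO and 100% = no enzyme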
Pf Dd2 inh: blocks growth of Plasmodium falciparum Dd2 parasites | P. falciparum Dd2 growth, SYBR Green, 72 h; active compounds read low | activity change, % at 10 µM | 94,000 compounds, 2.3% hits | AID 1159554; in the data active means activity change below about -80%; inconclusive means no clear call, values can overlap the other calls
KDM4C inh: KDM4C (human) demethylase inhibition; GST-KDM4C 2-372, H3K9me3 peptide, LANCE TR-FRET; inhibition, % at 12.5 µM; 96,000 compounds, 0.15% hits;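 active means mean replicate inhibition above about 25%, with at least 55% of replicates also reaching it, limit read from the data, passing the limit was not always enough; inconclusive means only one of those two conditions met; inactive means neither condition met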
Target sequence (Q9H3R0 2-372 limits assumed): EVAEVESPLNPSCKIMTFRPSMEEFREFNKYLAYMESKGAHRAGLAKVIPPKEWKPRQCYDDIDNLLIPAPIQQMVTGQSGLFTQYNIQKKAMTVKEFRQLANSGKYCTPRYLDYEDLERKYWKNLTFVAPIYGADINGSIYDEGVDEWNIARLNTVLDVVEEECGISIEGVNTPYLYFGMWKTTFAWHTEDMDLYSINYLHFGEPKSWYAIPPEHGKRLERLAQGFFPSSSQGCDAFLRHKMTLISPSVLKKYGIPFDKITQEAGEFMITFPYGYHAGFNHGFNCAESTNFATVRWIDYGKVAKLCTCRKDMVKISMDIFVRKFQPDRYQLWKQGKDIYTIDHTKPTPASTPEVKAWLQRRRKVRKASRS
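System: N-terminal GST-fused human GASC-1 (KDM4C) fragment, residues 2-372; amount: enzyme final amount 10 nM; incubation: reaction 30 min RT, detection step 1 h RT; medium: HEPES buffer, pH 7.5, plus ascorbate; technique: LANCE TR-FRET, Eu antibody, ULight-streptavidin, EDTA, ex 340 nm, em 618/671 nm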
T cruzi growth-1: inhibitors of T. cruzi proliferation | T. cruzi beta-gal in NIH3T3, GalScreen luminescence, 90 h | inhibition, % at 8.34 µM | 77,000 compounds, 5.9% hits | AID 624255;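 active means mean inhibition above about 93%, with at least 55% of replicates each passing it, limit read from the data, passing the limit was not always enough; inconclusive means only one of those two conditions holds; inactive means neither condition holds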
T cruzi growth-2: Trypanosoma cruzi proliferation inhibition; shares compounds with T cruzi growth-1; T. cruzi beta-gal in NIH3T3, GalScreen luminescence, 90 h; inhibition, % at 8.35 µM; 5,600 compounds, 72% hits; AID 651739;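 active means mean replicate inhibition above about 95% and at least 55% of replicates individually reaching it, limit read from the data; inconclusive means only one of the two criteria is met; inactive means neither criterion is met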
T cruzi growth-3: blocks T. cruzi growth in NIH3T3 host cells. shares compounds with T cruzi growth-1. T. cruzi beta-gal in NIH3T3, GalScreen luminescence, 90 h. inhibition, % at 2.09 µM. 5,600 compounds, 21% hits. AID 651740;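 active means mean inhibition above about 95%, with at least 55% of replicates also reaching it, limit read from the data; inconclusive means meets just one of the two conditions; inactive means meets neither condition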;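 further: plate controls were neutral control median for no effect and positive control median for full effect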
NIH3T3 tox: kills mouse NIH/3T3 fibroblasts | shares compounds with T cruzi growth-1 | NIH/3T3 viability, CellTiter-Glo ATP luminescence, 90 h | cytotoxicity (signal decrease), % at 8.35 µM | 5,600 compounds, 14% hits;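 active means mean signal decrease across replicates above about 35% based on untreated-well scatter, with enough replicates individually passing, limit read from the data; inconclusive means no rule stated though some were filed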;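 further: 0% = median of neutral control wells and 100% = median of positive control wells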
NIH3T3 tox 2: NIH/3T3 (mouse) viability loss | 5,600 compounds, 56% hits | inhibition, % at 24.9 µM | NIH/3T3 viability, CellTiter-Glo ATP luminescence, 90 h | shares compounds with T cruzi growth-1;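 active means mean loss of cell viability signal at or above a set limit, and enough replicates individually reaching it; inconclusive means meets only the mean limit or only the replicate share; inactive means meets neither condition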;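 further: 0% = median of neutral control wells and 100% = median of positive control wells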
Numbers without * were called inactive.

CC(C)CC#Cc1ccc2c(c1)O[C@H](CN(C)S(=O)(=O)c1ccc(F)cc1)[C@H](C)CN([C@H](C)CO)S2(=O)=O was read as IDH1 mut inh -1, Pf Dd2 inh -59 and KDM4C inh -1.
For C[C@H](CO)N1C[C@H](C)[C@@H](CN(C)Cc2ccc(Cl)c(Cl)c2)OCCCC[C@H](C)Oc2ccc(NC(=O)Nc3cccc4ccccc34)cc2C1=O the results were Pf Dd2 inh -4, KDM4C inh -1, T cruzi growth-1 122*, T cruzi growth-2 111*, T cruzi growth-3 106*, NIH3T3 tox 24 and NIH3T3 tox 2 16.
COc1ccc(-c2nc3ccccc3s2)cc1NC(=O)COc1ccc(Br)cc1 was read as IDH1 mut inh 1.
For C[C@@H]1CCCCO[C@@H](CN(C)S(=O)(=O)c2cccs2)[C@H](C)CN([C@H](C)CO)C(=O)c2cc(NS(=O)(=O)c3ccc(Cl)cc3)ccc2O1 the results were IDH1 mut inh 3, Pf Dd2 inh -69, KDM4C inh 0 and T cruzi growth-1 92.
`C[C@@H]1CN([C@@H](C)CO)C(=O)c2cc(C#CC3CCCC3)cnc2O[C@@H]1CN(C)S(=O)(=O)c1cccc(F)c1` gave IDH1 mut inh -4, Pf Dd2 inh -58, KDM4C inh -1, T cruzi growth-1 104*, T cruzi growth-2 96*, T cruzi growth-3 72, NIH3T3 tox 29 and NIH3T3 tox 2 75*.
Screening CN1c2ccc(-c3ccccc3F)cc2[C@@H]2[C@@H](CCN2S(=O)(=O)c2ccc(F)cc2)[C@H]1CO returned Pf Dd2 inh 4, KDM4C inh 0, T cruzi growth-1 108*, T cruzi growth-2 111*, T cruzi growth-3 91, NIH3T3 tox inconclusive and NIH3T3 tox 2 49*.
`CCCNC(=O)N1[C@H](CNC(C)=O)[C@@H](c2ccc(-c3ccccc3)cc2)[C@@H]1CO` gave Pf Dd2 inh -2, KDM4C inh -1, T cruzi growth-1 110*, T cruzi growth-2 29, T cruzi growth-3 -29, NIH3T3 tox -8 and NIH3T3 tox 2 14.
Screening O=C(C[C@@H]1CC[C@H]2[C@@H](COC[C@@H](O)CN2Cc2ccc3c(c2)OCO3)O1)Nc1ccc(-c2ccccc2)cc1 returned Pf Dd2 inh 0, KDM4C inh 2, T cruzi growth-1 103*, T cruzi growth-2 95*, T cruzi growth-3 103*, NIH3T3 tox -14 and NIH3T3 tox 2 94*.
For CCCC#Cc1ccc2c(c1)O[C@@H](CN(C)C(=O)c1ccncc1)[C@@H](C)CN([C@@H](C)CO)S2(=O)=O the results were IDH1 mut inh -1, Pf Dd2 inh -34, KDM4C inh 1, T cruzi growth-1 108*, T cruzi growth-2 106*, T cruzi growth-3 90, NIH3T3 tox -3 and NIH3T3 tox 2 49*.
COc1ccccc1CNC(=O)C[C@H]1C[C@H]2c3cc(NC(=O)Nc4ccc(C(F)(F)F)cc4)ccc3O[C@H]2[C@@H](CO)O1 was read as IDH1 mut inh 0, Pf Dd2 inh -33, KDM4C inh 0, T cruzi growth-1 123*, T cruzi growth-2 105*, T cruzi growth-3 65, NIH3T3 tox -9 and NIH3T3 tox 2 -2.
For CCCC#Cc1ccc2c(c1)O[C@@H](CN(C)C(=O)c1ccncc1)[C@H](C)CN([C@H](C)CO)S2(=O)=O the results were IDH1 mut inh 0, Pf Dd2 inh -23, KDM4C inh -1 and T cruzi growth-1 82.
Screening CC(C)C#Cc1ccc([C@H]2[C@@H](CO)N3CCCCN(S(=O)(=O)Cc4ccccc4)C[C@H]23)cc1 returned Pf Dd2 inh -66, KDM4C inh 2, T cruzi growth-1 103*, T cruzi growth-2 105*, T cruzi growth-3 73, NIH3T3 tox 58* and NIH3T3 tox 2 105*.
For C[C@H](CO)N1C[C@H](C)[C@H](CN(C)Cc2ccncc2)Oc2cc(-c3ccccc3)ccc2S1(=O)=O the results were IDH1 mut inh 0, Pf Dd2 inh -40, KDM4C inh 1, T cruzi growth-1 95*, T cruzi growth-2 105*, T cruzi growth-3 99*, NIH3T3 tox 24 and NIH3T3 tox 2 40*.
C[C@@H]1CN([C@H](C)CO)S(=O)(=O)c2ccc(C#CC3CCCC3)cc2O[C@H]1CN(C)Cc1cccnc1 was read as Pf Dd2 inh -82*, KDM4C inh 2, T cruzi growth-1 97*, T cruzi growth-2 94, T cruzi growth-3 inconclusive, NIH3T3 tox 26 and NIH3T3 tox 2 105*.
For C[C@@H]1CN([C@H](C)CO)C(=O)c2c(c3ccccc3n2C)-c2ccccc2CO[C@H]1CN(C)S(=O)(=O)c1ccsc1 the results were IDH1 mut inh -2, Pf Dd2 inh -86*, KDM4C inh -5, T cruzi growth-1 107*, T cruzi growth-2 105*, T cruzi growth-3 63, NIH3T3 tox -28 and NIH3T3 tox 2 2.
For C[C@H]1CN([C@@H](C)CO)S(=O)(=O)c2ccc(-c3ccccc3)cc2O[C@H]1CN(C)Cc1cccnc1 the results were Pf Dd2 inh -22, KDM4C inh 1 and T cruzi growth-1 94.
Screening COCC(=O)N1CC[C@@H]2[C@@H](CO)N(C)c3ccc(-c4cccc(F)c4)cc3[C@@H]21 returned Pf Dd2 inh 18, KDM4C inh 2, T cruzi growth-1 inconclusive, T cruzi growth-2 106*, T cruzi growth-3 56, NIH3T3 tox 4 and NIH3T3 tox 2 6.
Screening Cc1cccc(NC(=O)CNS(=O)(=O)c2ccc(Br)cc2)c1 returned IDH1 mut inh 0.
For COc1cccc(NC(=O)N[C@@H]2C=C[C@H](CC(=O)N3CCCCC3)O[C@@H]2CO)c1 the results were Pf Dd2 inh 7 and KDM4C inh 1.
Screening Cc1c(Br)c([N+](=O)[O-])nn1CC(=O)Nc1ccc(F)cc1 returned IDH1 mut inh 0.
